Measurements taken from ChEMBL document CHEMBL1914335, “Identification of a potent and selective σ₁ receptor agonist potentiating NGF-induced neurite outgrowth in PC12 cells” (Bioorg Med Chem, 2011).
Activity calls are given as the source filed them. The rule behind the calls is not given here.

Experiments:
[1] = biological target: Mu-type opioid receptor (Cavia porcellus) (UniProt P97266); assay: Displacement of [3H]-DAMGO from mu opioid receptor in guinea pig brain membrane assessed as residual binding at 1 uM after 150 mins by liquid scintillation counting; type: cell membranes
Chain of Mu-type opioid receptor (Cavia porcellus) (P97266 whole entry): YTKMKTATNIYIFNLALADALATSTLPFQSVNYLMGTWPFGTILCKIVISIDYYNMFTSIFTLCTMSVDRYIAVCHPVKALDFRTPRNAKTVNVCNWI
How it was run: (§1)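 Guinea pig brain membranes (about 75 µg protein) incubated with 1 nM [3H]-DAMGO in 50 mM Tris, 8 mM MgCl2, 400 µM PMSF, pH 7.4, 150 min at 37 °C. Nonspecific binding with 10 µM naloxone. Filtration, then solid scintillator counting in triplicate. Residual binding taken at 1 µM test compound; otherwise IC50 from ≥6 concentrations, Ki by Cheng-Prusoff (Kd 0.57 nM).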

[2] = Displacement of [3H]-DTG from sigma2 receptor in guinea pig brain membrane after 120 mins by liquid scintillation counting; type: cell membranes, Cavia porcellus
How it was run: (§2)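 For σ2, membranes (360 µg protein) incubated at rt for 120 min with 3 nM [3H]DTG plus 0.4 µM (+)-SKF10,047, with nine test concentrations in 50 mM Tris-HCl pH 8.0; nonspecific binding with 5 µM DTG. For σ1, 3 nM [3H]-(+)-pentazocine, 150 min at 37 °C, pH 7.4, haloperidol 10 µM. Both read by filtration and scintillation counting; Ki values derived.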

[3] = biological target: Kappa-type opioid receptor (Cavia porcellus) (UniProt P41144); assay: Displacement of [3H]-U69593 from kappa opioid receptor in guinea pig brain membrane assessed as residual binding at 1 uM after 150 mins by liquid scintillation counting; type: cell membranes
Chain of Kappa-type opioid receptor (Cavia porcellus) (P41144 whole entry): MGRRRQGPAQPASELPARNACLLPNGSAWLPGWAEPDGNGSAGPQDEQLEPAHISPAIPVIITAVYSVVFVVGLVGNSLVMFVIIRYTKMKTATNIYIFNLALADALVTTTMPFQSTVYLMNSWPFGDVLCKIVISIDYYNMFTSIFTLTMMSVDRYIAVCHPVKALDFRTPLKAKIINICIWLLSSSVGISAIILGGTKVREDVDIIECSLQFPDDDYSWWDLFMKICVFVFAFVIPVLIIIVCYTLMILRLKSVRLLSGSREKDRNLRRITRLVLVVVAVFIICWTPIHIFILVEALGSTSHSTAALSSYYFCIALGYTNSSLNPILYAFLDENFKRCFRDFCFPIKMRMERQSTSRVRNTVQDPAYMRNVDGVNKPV
How it was run: as §1, with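 “[3H]-U69,593” for “[3H]-DAMGO”, “MgCl2,” for “MgCl2, 400 µM PMSF,”, “unlabeled U69,593.” for “naloxone.”, “µM;” for “µM test compound;”, “0.69” for “0.57”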

Cavia porcellus = species: Cavia porcellus; assay: Selectivity ratio of Ki for sigma2 receptor in guinea pig brain membrane to Ki for sigma1 receptor in guinea pig brain membrane; type: cell membranes; how it was run: as §2
Sus scrofa = species: Sus scrofa; assay: Displacement of [3H]-(+)-MK-801 from NMDA receptor PCP binding site in pig brain cortex assessed as residual binding at 10 uM after 150 mins by scintillation counting
How it was run: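 Pig brain cortex membranes (about 100 µg protein) incubated with 2 nM [3H]-(+)-MK-801 in 5 mM Tris-acetate/1 mM EDTA pH 7.5, 150 min at rt. Nonspecific binding with 10 µM (+)-MK-801. Filtration, then solid scintillator counting. Residual binding measured at 10 µM test compound.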

[4] = biological target: Sigma non-opioid intracellular receptor 1 (Cavia porcellus, UniProt Q60492); assay: Displacement of [3H]-(+)-pentazocine from sigma1 receptor in guinea pig brain membrane after 150 mins by liquid scintillation counting; type: cell membranes
Chain of Sigma non-opioid intracellular receptor 1 (Q60492 whole entry): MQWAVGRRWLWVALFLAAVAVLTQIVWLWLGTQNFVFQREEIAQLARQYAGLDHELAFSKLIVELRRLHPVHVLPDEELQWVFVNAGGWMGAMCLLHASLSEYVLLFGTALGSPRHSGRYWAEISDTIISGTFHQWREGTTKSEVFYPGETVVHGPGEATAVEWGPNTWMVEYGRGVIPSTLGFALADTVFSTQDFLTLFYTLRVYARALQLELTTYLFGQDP
How it was run: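 Membranes (500 µg protein) incubated with 3 nM [3H]-(+)-pentazocine and nine test concentrations in 50 mM Tris-HCl pH 7.4, 150 min at 37 °C. Nonspecific binding defined by 10 µM haloperidol. Samples filtered on PEI-presoaked GF/B filters and counted by liquid scintillation; Ki calculated from these curves.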

[5] = biological target: Kappa-type opioid receptor (Cavia porcellus, UniProt P41144); assay: Displacement of [3H]-U69593 from kappa opioid receptor in guinea pig brain membrane after 150 mins by liquid scintillation counting; type: cell membranes
Chain of Kappa-type opioid receptor (P41144 whole entry): as the sequence (P41144 whole entry) above
How it was run: as §1, with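 “[3H]-U69,593” for “[3H]-DAMGO”, “MgCl2,” for “MgCl2, 400 µM PMSF,”, “unlabeled U69,593.” for “naloxone.”, “µM;” for “µM test compound;”, “0.69” for “0.57”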

[6] = biological target: Sigma non-opioid intracellular receptor 1 (Rattus norvegicus) (UniProt Q9R0C9); assay: Agonist activity at sigma1 receptor in rat PC12 cells assessed as cells with increase in NGF-induced neurite outgrowth at 0.25 uM after 5 days by phase contrast microscopy in presence of 5 uM sigma1 receptor antagonist BD-1063; type: functional, cell-based; settings: PC-12
Chain of Sigma non-opioid intracellular receptor 1 (Rattus norvegicus) (Q9R0C9 whole entry): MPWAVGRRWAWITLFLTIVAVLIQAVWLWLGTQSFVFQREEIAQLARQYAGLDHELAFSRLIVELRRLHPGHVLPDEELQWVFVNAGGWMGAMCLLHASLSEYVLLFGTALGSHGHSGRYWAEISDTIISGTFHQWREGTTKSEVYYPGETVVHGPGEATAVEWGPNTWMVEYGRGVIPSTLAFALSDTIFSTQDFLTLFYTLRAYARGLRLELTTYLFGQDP
How it was run: (§3)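 PC12 cells grown at 37 °C, 5% CO2 in RPMI with 5% FBS and 10% horse serum. Replated at 0.25 × 10^4 cells/cm2 on poly-D-lysine glass coverslips. After 24 h, switched to 0.5% HS medium with NGF 2.5 ng/mL ± drug, BD-1063 at 5 µM final where used. After 5 days, fixed in 4% PFA. Cells with ≥1 neurite at least one cell-body diameter long were scored blind by two examiners; ≥3 independent experiments.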

HaCaT [7] = assay: Cytotoxicity against human HaCaT cells at 1x10'-8 to 1x10'-5 M after 48 hrs by MTT assay; type: cell-based
How it was run: (§4)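 HaCaT cells plated at 5000/well. After 24 h, exposed to 1 × 10^-8 to 1 × 10^-5 for 48 or 72 h at 37 °C, 5% CO2, in medium with 5% FBS or serum-free (N = 6 each). Viability was read as optical density in an MTT-based assay.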

[8] = biological target: Sigma non-opioid intracellular receptor 1 (Rattus norvegicus) (UniProt Q9R0C9); assay: Agonist activity at sigma1 receptor in rat PC12 cells assessed as increase of NGF-induced neurite elongation at 0.25 uM after 5 days by phase contrast microscopy; type: functional, cell-based; settings: PC-12
How it was run: (§5)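 Culture conditions match the neurite-outgrowth note: PC12 cells on poly-D-lysine coverslips with NGF 2.5 ng/mL ± drug for 5 days, BD-1063 at 5 µM final where used. Cells were then fixed in 4% PFA and imaged by phase contrast, six fields per coverslip. Neurite length was traced from cell body to tip, measured blind by two examiners; ≥3 independent experiments; mean ± SEM.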

[9] = biological target: Sigma non-opioid intracellular receptor 1 (Rattus norvegicus) (UniProt Q9R0C9); assay: Agonist activity at sigma1 receptor in rat PC12 cells assessed as decrease in NGF-induced neurite elongation at 0.25 uM after 5 days by phase contrast microscopy in presence of 5 uM sigma1 receptor antagonist BD-1064 relative to compound alone; type: functional, cell-based; parameters: scale not given: the % may be the effect or the level left; settings: PC-12, in the assay text read “BD-1063” for “BD-1064”; how it was run: as §5
[10] = biological target: Sigma non-opioid intracellular receptor 1 (Rattus norvegicus) (UniProt Q9R0C9); assay: Agonist activity at sigma1 receptor in rat PC12 cells assessed as cells with increase in NGF-induced neurite outgrowth at 0.01 uM after 5 days by phase contrast microscopy; type: functional, cell-based; settings: PC-12; how it was run: as §3
HaCaT [11] = assay: Cytotoxicity against human HaCaT cells at 1x10'-8 to 1x10'-5 M after 72 hrs by MTT assay; type: cell-based; how it was run: as §4
PC-12 = assay: Cytotoxicity against rat PC12 cells; type: cell-based
[12] = biological target: Sigma non-opioid intracellular receptor 1 (Rattus norvegicus) (UniProt Q9R0C9); assay: Agonist activity at sigma1 receptor in rat PC12 cells assessed as cells with increase in NGF-induced neurite outgrowth at 2.5 uM after 5 days by phase contrast microscopy; type: functional, cell-based; settings: PC-12; how it was run: as §3
[13] = biological target: Sigma non-opioid intracellular receptor 1 (Rattus norvegicus) (UniProt Q9R0C9); assay: Agonist activity at sigma1 receptor in rat PC12 cells assessed as increase of NGF-induced neurite length at 2.5 uM after 5 days by phase contrast microscopy; type: functional, cell-based; settings: PC-12; how it was run: as §5
Mu-type opioid receptor = Mu-type opioid receptor (Cavia porcellus, UniProt P97266); assay: Displacement of [3H]-DAMGO from mu opioid receptor in guinea pig brain membrane after 150 mins by liquid scintillation counting; type: cell membranes; how it was run: as §1
Chain of Mu-type opioid receptor (P97266 whole entry): as the sequence (P97266 whole entry) above

[14] = biological target: Sigma non-opioid intracellular receptor 1 (Rattus norvegicus) (UniProt Q9R0C9); assay: Agonist activity at sigma1 receptor in rat PC12 cells assessed as cells with increase in NGF-induced neurite outgrowth at 0.05 to 2.5 uM after 5 days by phase contrast microscopy; settings: PC-12
[15] = biological target: Sigma non-opioid intracellular receptor 1 (Rattus norvegicus) (UniProt Q9R0C9); assay: Agonist activity at sigma1 receptor in rat PC12 cells assessed as cells with increase in NGF-induced neurite outgrowth at 0.25 uM after 5 days by phase contrast microscopy; type: functional, cell-based; settings: PC-12; how it was run: as §3
[16] = biological target: Sigma non-opioid intracellular receptor 1 (Rattus norvegicus) (UniProt Q9R0C9); assay: Agonist activity at sigma1 receptor in rat PC12 cells assessed as increase of NGF-induced neurite elongation at 0.05 uM after 5 days by phase contrast microscopy; type: functional, cell-based; settings: PC-12; how it was run: as §5
[17] = biological target: Sigma non-opioid intracellular receptor 1 (Rattus norvegicus) (UniProt Q9R0C9); assay: Agonist activity at sigma1 receptor in rat PC12 cells assessed as cells with increase in NGF-induced neurite outgrowth at 0.05 uM after 5 days by phase contrast microscopy; type: functional, cell-based; settings: PC-12; how it was run: as §3

| Compound | Activity [1] | Ki [2] | Activity [3] | Ratio Ki (Cavia porcellus) | Activity (Sus scrofa) | Ki [4] | other results |
| --- | --- | --- | --- | --- | --- | --- | --- |
| C/C(=C\CN1CCC(Cc2ccccc2)CC1)c1ccc(-c2ccccc2)cc1 | 0% | 0.018 µM | 10% | 2.6 | 17% | 0.00702 µM | – |
| COc1cccc(/C(C)=C/CN2CCC(Cc3ccccc3)CC2)c1 | 36% | 0.0058 µM | – | 0.8 | 36% | 0.0077 µM | Ki [5]: 0.214 µM |
| C/C(=C\CN1CCOCC1)c1ccc(-c2ccccc2)cc1 | 52% | 0.386 µM | 10% | 33.3 | 69% | 0.0116 µM | – |
| C/C(=C\CN1CCOCC1)c1ccc2ccccc2c1 | 44% | 0.229 µM | 15% | 23.9 | 31% | 0.0096 µM | – |
| C/C(=C\CN1CCCCC1)c1ccc2ccccc2c1 | 23% | 0.0351 µM | 44% | 36.2 | 16% | 0.00097 µM | – |
| COc1ccc(/C(C)=C/CN2CCCCC2)cc1 | 36% | 0.149 µM | 14% | 10.6 | 0% | 0.014 µM | – |
| CC(CCN1CCCCC1)c1ccc(-c2ccccc2)cc1.Cl (racemic) | 0% | 0.103 µM | 36% | 147 | 25% | 0.0007 µM | Activity [6]: 18.6%; Activity (HaCaT [7]): Non-toxic; Activity [8]: 131 µm; Activity [9]: 31%; Activity [10]: 23.4%; Activity (HaCaT [11]): Non-toxic; Activity (PC-12): Non-toxic |
| O=C(OCCN1CCOCC1)C1(c2ccccc2)CCCCC1 | – | – | – | – | – | – | Activity [12]: inactive; Activity [13]: inactive; Activity [10]: inactive |
| COc1cccc(/C(C)=C/CN(C)Cc2ccccc2)c1 | 49% | 0.163 µM | – | 16.3 | 8% | 0.01 µM | Ki [5]: 0.301 µM |
| C/C(=C\CN(C)C)c1ccccc1 | 0% | > 1 µM | 0% | – | 0% | > 1 µM | – |
| COc1cccc(/C(C)=C/CN2CCCCC2)c1 | 21% | 0.294 µM | 22% | 3.2 | 0% | 0.091 µM | – |
| COc1ccc(/C(C)=C/CN2CCOCC2)cc1 | 0% | > 1 µM | 8% | – | 10% | > 1 µM | – |
| C/C(=C\CN1CCC(Cc2ccccc2)CC1)c1ccccc1 | – | 0.00549 µM | – | 5.1 | 0% | 0.00107 µM | Ki [5]: 0.189 µM; Ki (Mu-type opioid receptor): 0.152 µM |
| C/C(=C\CN1CCCCC1)c1ccc(-c2ccccc2)cc1 | 0% | 0.111 µM | 6% | 129 | 32% | 0.00086 µM | Activity [14]: inactive; Activity [15]: inactive; Activity [12]: inactive; Activity [16]: inactive; Activity [8]: inactive; Activity [13]: inactive; Activity [17]: inactive |
| C/C(=C\CN1CCCCC1)c1ccccc1 | 19% | 0.191 µM | 0% | 0.4 | 0% | 0.459 µM | – |
| C/C(=C\CN(C)C)c1ccc(-c2ccccc2)cc1 | – | 0.106 µM | – | 75.7 | – | – | – |
| C/C(=C\CN(C)C)c1ccc2ccccc2c1 | – | 0.148 µM | – | 7.5 | – | – | – |
| C/C(=C\CN(C)Cc1ccccc1)c1ccc2ccccc2c1 | – | 0.873 µM | – | 111 | – | – | – |
| COc1ccc(/C(C)=C/CN(C)C)cc1 | 10% | > 1 µM | 20% | – | 0% | 0.806 µM | – |
| COc1cccc(/C(C)=C/CN(C)C)c1 | 17% | > 1 µM | 5% | – | 60% | > 1 µM | – |
| C/C(=C\CN(C)Cc1ccccc1)c1ccccc1 | – | 0.061 µM | – | 0.7 | 67% | 0.092 µM | Ki [5]: 0.438 µM; Ki (Mu-type opioid receptor): 0.119 µM |
| COc1cccc(/C(C)=C/CN2CCOCC2)c1 | 46% | > 1 µM | 10% | – | 20% | > 1 µM | – |
| COc1ccc(/C(C)=C/CN(C)Cc2ccccc2)cc1 | – | 0.155 µM | – | 29.5 | 27% | 0.00525 µM | Ki [5]: 0.197 µM; Ki (Mu-type opioid receptor): 0.092 µM |
| C/C(=C\CN1CCOCC1)c1ccccc1 | 12% | > 1 µM | 3% | – | 19% | > 1 µM | – |
| C/C(=C\CN1CCC(Cc2ccccc2)CC1)c1ccc2ccccc2c1 | 38% | 0.016 µM | 10% | 0.7 | 17% | 0.023 µM | – |
| C/C(=C\CN(C)Cc1ccccc1)c1ccc(-c2ccccc2)cc1 | – | 0.0757 µM | – | 12 | – | – | – |
| COc1ccc(/C(C)=C/CN2CCC(Cc3ccccc3)CC2)cc1 | – | 0.0071 µM | – | 1.7 | 0% | 0.00414 µM | Ki [5]: 0.157 µM; Ki (Mu-type opioid receptor): 0.149 µM |
